Legend:
[1] = Cytotoxicity against human HeLa cells after 65 hrs by alamar blue assay; type: cell-based
Procedure, shortened: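 HeLa cells first screened at 500 µM. Active compounds then tested for CC50: cells seeded at 2 × 10^4/well, exposed to compound 65 h, then Alamar Blue added for a further 5 h.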

[2] = test system: Leishmania infantum; experiment: Antileishmanial activity against Leishmania infantum JPCM5 MCAN/ES/98/LLM-87 promastigotes after 72 hrs by alamar blue assay; type: functional, organism-based; conditions: MCAN/ES/98/LLM-87, 72 h
Procedure, shortened: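 L. infantum JPCM5 promastigotes grown at 26 °C in HOMEM. Exposed to serial compound dilutions for 72 h, then Alamar blue read-out to give EC50.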

[3] = test system: Leishmania infantum; experiment: Antileishmanial activity against Leishmania infantum JPCM5 MCAN/ES/98/LLM-87 axenic amastigotes after 72 hrs by alamar blue assay; type: functional, organism-based; conditions: MCAN/ES/98/LLM-87, 72 h
Procedure, shortened: (§1)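 Axenic amastigotes (L. donovani LdBOB; L. infantum clone JPCM5, grown at 26 °C in HOMEM) incubated 72 h with compounds. Viability read by Alamar blue; EC50 determined.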

[4] = Selectivity index, ratio of CC50 for human HeLa cells to EC50 for Leishmania infantum JPCM5 MCAN/ES/98/LLM-87 promastigotes; type: toxicity; conditions: read-out: Ratio CC50/EC50
Procedure, shortened: (§2)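 Selectivity index computed as CC50 (HeLa, Alamar blue) divided by EC50 for the respective parasite stage.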

[5] = Selectivity index, ratio of CC50 for human HeLa cells to EC50 for Leishmania infantum JPCM5 MCAN/ES/98/LLM-87 axenic amastigotes; type: toxicity; conditions: read-out: Ratio CC50/EC50; procedure, shortened: as §2
[6] = test system: Leishmania donovani; experiment: Antileishmanial activity against Leishmania donovani promastigotes after 72 hrs by alamar blue assay; type: functional, organism-based
Procedure, shortened: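 L. donovani promastigotes grown at 26 °C in M199 plus 10% heat-inactivated FCS. Exposed to serial compound dilutions for 72 h, then Alamar blue read-out to give EC50.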

[7] = test system: Leishmania donovani; experiment: Antileishmanial activity against Leishmania donovani LdBOB axenic amastigotes after 72 hrs by alamar blue assay; type: functional, organism-based; procedure, shortened: as §1
[8] = test system: Leishmania donovani; experiment: Antileishmanial activity against Leishmania donovani LdBOB amastigotes infected in human THP1 cells after 72 hrs by Giemsa staining based microscopic method; type: functional, organism-based; conditions: THP-1, 72 h
Procedure, shortened: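 THP-1 cells, kept in MEM plus 10% FBS, plated at 20,000/well with 10 nM PMA, 37 °C, 5% CO2, 75 h. Washed in PBS with 1 mM CaCl2, 0.5 mM MgCl2, 0.1% BSA. Infected with axenic LdBOB amastigotes at MOI 5 for 18 h, washed, serial compound dilutions for 72 h. Methanol fixation, Giemsa stain, ~200 macrophages/well counted. % infection vs untreated control (100%) gives EC50.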

[9] = Selectivity index, ratio of CC50 for human HeLa cells to EC50 for Leishmania donovani promastigotes; type: toxicity; conditions: read-out: Ratio CC50/EC50; procedure, shortened: as §2
[10] = Selectivity index, ratio of CC50 for human HeLa cells to EC50 for Leishmania donovani LdBOB axenic amastigotes; type: toxicity; conditions: read-out: Ratio CC50/EC50; procedure, shortened: as §2
[11] = Selectivity index, ratio of CC50 for human HeLa cells to EC50 for Leishmania donovani LdBOB amastigotes infected in human THP1 cells; type: toxicity, cell-based; conditions: read-out: Ratio CC50/EC50; procedure, shortened: as §2
[12] = test system: Leishmania infantum; experiment: Selectivity ratio of EC50 for antileishmanial activity against Leishmania infantum JPCM5 MCAN/ES/98/LLM-87 promastigotes to EC50 for antileishmanial activity against Leishmania infantum JPCM5 MCAN/ES/98/LLM-87 amastigotes; type: functional
[13] = test system: Leishmania infantum; experiment: Potency index, ratio of pentamidine EC50 to compound EC50 for antileishmanial activity against Leishmania infantum JPCM5 MCAN/ES/98/LLM-87 promastigotes; type: functional
[14] = test system: Leishmania infantum; experiment: Potency index, ratio of miltefosine EC50 to compound EC50 for antileishmanial activity against Leishmania infantum JPCM5 MCAN/ES/98/LLM-87 promastigotes; type: functional

| SMILES | EC50 [8] [µM] | CC50 at 65 h [1] [µM] | EC50 [2] [µM] | EC50 [3] [µM] | selectivity ratio [4] | selectivity ratio [5] | EC50 [6] [µM] | EC50 [7] [µM] | selectivity ratio [9] | selectivity ratio [10] | selectivity ratio [11] | Ratio EC50 [12] | Ratio EC50 [13] | Ratio EC50 [14] |
| --- | --- | --- | --- | --- | --- | --- | --- | --- | --- | --- | --- | --- | --- | --- |
| O=C(c1cc2c([nH]c3ccccc32)c(-c2ccccc2)n1)N1CCN(c2cccc(Cl)c2)CC1 | 6.8 | 18.4 | 15.9 | 3.3 | 1.2 | 5.6 | 13.2 | 10.2 | 1.4 | 1.8 | 2.7 |  |  |  |
| O=C(c1cc2c([nH]c3ccccc32)c(-c2ccccc2)n1)N1CCN(Cc2ccccc2)CC1 | 8.8 | 28.9 | 24.3 |  | 1.2 |  | 16.4 | 12.6 | 1.8 | 2.3 | 3.3 |  |  |  |
| O=C(c1cc2c([nH]c3ccccc32)c(-c2ccccc2)n1)N1CCN(c2ccccc2F)CC1 | 4 | > 500 | 14.9 | 9.4 | > 33.6 | > 53.2 | 3.47 | 2.8 | > 144 | > 179 | > 125 |  |  |  |
| O=C(c1cc2c([nH]c3ccccc32)c(-c2ccccc2)n1)N1CCN(c2ccncc2)CC1 |  | 78.7 | 66.7 |  | 1.2 |  | 68.5 |  | 1.2 |  |  |  |  |  |
| O=C(c1cc2c([nH]c3ccccc32)c(-c2ccccc2)n1)N1CCN(c2ccccn2)CC1 | 11.9 | > 500 | 34 |  | > 14.7 |  | 7.5 | 5.1 | > 66.7 | > 98 | > 42 |  |  |  |
| O=C(c1cc2c([nH]c3ccccc32)c(-c2ccccc2)n1)N1CCN(c2ccc(Cl)cc2)CC1 |  | > 500 | 33 |  | > 15.2 |  | 38.6 |  | > 12.9 |  |  |  |  |  |
| O=C(c1cc2c([nH]c3ccccc32)c(-c2ccccc2)n1)N1CCN(c2ccc(F)cc2)CC1 | 22.3 | > 500 | 14.1 | 11.3 | > 35.5 | > 44.2 | 17.5 | 12.6 | > 28.6 | > 39.7 | > 22.4 |  |  |  |
| O=C(c1cc2c([nH]c3ccccc32)c(-c2ccccc2)n1)N1CCN(c2ccccc2)CC1 | 7.3 | 38.1 | 12.5 | 4.5 | 3 | 8.5 | 16.3 | 12.5 | 2.3 | 3 | 5.2 |  |  |  |
| O=C(c1cc2c([nH]c3ccccc32)c(-c2ccccc2)n1)N1CCN(c2ccccc2Cl)CC1 | 8.5 | > 500 | 15.7 | 12.2 | > 31.8 | > 41 | 6.98 | 5.8 | > 71.6 | > 86.2 | > 58.8 |  |  |  |
| O=C(c1cc2c([nH]c3ccccc32)c(-c2ccccc2)n1)N1CCN(c2ccc([N+](=O)[O-])cc2)CC1 | 21.5 | > 500 | 19.8 | 24.8 | > 25.5 | > 20.2 | 12.8 | 11.8 | > 39.1 | > 42.4 | > 23.3 |  |  |  |
| COc1ccccc1N1CCN(C(=O)c2cc3c([nH]c4ccccc43)c(-c3ccccc3)n2)CC1 | 8 | 205 | 3.35 | 4.9 | 61.1 | 41.8 | 3.49 | 2.3 | 58.7 | 89 | 25.6 | 2 - 5 | 4 | 4 |
| COc1ccc(N2CCN(C(=O)c3cc4c([nH]c5ccccc54)c(-c4ccccc4)n3)CC2)cc1 | 9.2 | > 500 | 9.07 | 5.2 | > 55.1 | > 96.2 | 6.32 | 2.8 | > 79.1 | > 179 | > 54.4 | 2 - 5 |  |  |

Further molecules by falling EC50 [8], results first:

| EC50 [8] [µM] | SMILES | CC50 at 65 h [1] [µM] | EC50 [2] [µM] | EC50 [3] [µM] | selectivity ratio [4] | selectivity ratio [5] | EC50 [6] [µM] | EC50 [7] [µM] | selectivity ratio [9] | selectivity ratio [10] | selectivity ratio [11] | Ratio EC50 [12] | Ratio EC50 [13] | Ratio EC50 [14] |
| --- | --- | --- | --- | --- | --- | --- | --- | --- | --- | --- | --- | --- | --- | --- |
| 23.7 | N=C(N)c1ccc(OCCCCCOc2ccc(C(=N)N)cc2)cc1 [PENTAMIDINE] |  | 8.31 | 2.7 |  |  | 6.4 | 1.6 |  |  |  |  |  |  |
| 9.6 | Cc1ccccc1N1CCN(C(=O)c2cc3c([nH]c4ccccc43)c(-c3ccccc3)n2)CC1 | > 500 | 36.2 |  | > 13.8 |  | 12.6 | 6 | > 39.7 | > 83.3 | > 52.1 |  |  |  |
| 6.9 | COc1cccc(N2CCN(C(=O)c3cc4c([nH]c5ccccc54)c(-c4ccccc4)n3)CC2)c1 | 205 | 2.89 | 2.8 | 71 | 73.3 | 4.85 | 1.9 | 42.3 | 108 | 29.7 | 2 - 5 | 4 | 4 |
| 6.4 | CCCCCCCCCCCCCCCCOP(=O)([O-])OCC[N+](C)(C)C [MILTEFOSINE] |  | 12.6 | 4.8 |  |  | 3.12 | 2.8 |  |  |  |  |  |  |
| 6.4 | O=C(c1cc2c([nH]c3ccccc32)c(-c2ccccc2)n1)N1CCN(c2cccc(Cl)c2Cl)CC1 | > 500 | 10.7 | 2.9 | > 46.7 | > 172 | 6.95 | 5.7 | > 71.9 | > 87.7 | > 78.1 | 2 - 5 |  |  |
| 5.7 | Cc1ccc(N2CCN(C(=O)c3cc4c([nH]c5ccccc54)c(-c4ccccc4)n3)CC2)cc1 | > 500 | 9.63 | 6.2 | > 51.9 | > 80.6 | 4.91 | 3.3 | > 102 | > 152 | > 87.7 | 2 - 5 |  |  |

Source: ChEMBL document CHEMBL4196090, “Design, synthesis and biological evaluation of piperazinyl-β-carbolinederivatives as anti-leishmanial agents” (Eur J Med Chem, 2018)
